Assay results pooled from the literature.
Protocols differ between the studies behind these lines.
Target: Dual serine/threonine and tyrosine protein kinase (DSTYK, Homo sapiens, UniProt Q6XUX3)
Sequence (Q6XUX3 1-929, as in one of the studies): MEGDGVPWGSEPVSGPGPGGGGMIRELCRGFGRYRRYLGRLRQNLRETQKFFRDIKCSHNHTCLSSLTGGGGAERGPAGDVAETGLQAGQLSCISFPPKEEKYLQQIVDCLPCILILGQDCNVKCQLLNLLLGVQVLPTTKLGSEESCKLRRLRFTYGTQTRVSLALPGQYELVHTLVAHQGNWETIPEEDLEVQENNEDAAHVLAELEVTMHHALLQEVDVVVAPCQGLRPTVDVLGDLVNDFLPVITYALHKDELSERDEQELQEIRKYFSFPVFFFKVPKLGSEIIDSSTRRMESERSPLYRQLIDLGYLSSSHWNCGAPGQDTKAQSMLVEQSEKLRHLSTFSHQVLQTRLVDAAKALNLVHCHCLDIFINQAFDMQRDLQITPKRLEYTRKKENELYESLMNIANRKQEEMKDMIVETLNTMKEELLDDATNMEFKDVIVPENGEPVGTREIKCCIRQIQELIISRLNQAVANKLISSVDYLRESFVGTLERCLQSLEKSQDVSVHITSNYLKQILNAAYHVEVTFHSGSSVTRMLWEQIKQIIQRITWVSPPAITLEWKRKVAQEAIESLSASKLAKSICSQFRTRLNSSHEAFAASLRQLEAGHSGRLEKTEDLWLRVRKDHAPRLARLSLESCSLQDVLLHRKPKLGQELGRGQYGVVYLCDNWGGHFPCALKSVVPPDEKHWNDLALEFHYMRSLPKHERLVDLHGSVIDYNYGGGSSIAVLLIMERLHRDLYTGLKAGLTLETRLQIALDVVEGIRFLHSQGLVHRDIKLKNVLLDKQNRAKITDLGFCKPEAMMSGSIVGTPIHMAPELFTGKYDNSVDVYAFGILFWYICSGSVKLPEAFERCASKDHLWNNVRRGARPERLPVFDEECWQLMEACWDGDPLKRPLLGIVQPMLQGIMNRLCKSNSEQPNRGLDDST

`N[C@H]1CCN(c2nccc(-c3cnn4ncccc34)n2)C1` has a remaining binding of 100% (binding; 1 µM).
`CO[C@@H](C)c1c(Nc2ccc([C@@H](N(C)C(=O)C3CCS(=O)(=O)CC3)C(F)(F)F)cc2)cnc2cc(Cl)nn12` has a remaining binding of 100% (cell-free assay; competition with immobilised ligand; 1 µM).
With `O=C(NCC1CCOCC1)c1n[nH]cc1NC(=O)c1c(F)cccc1F` the remaining binding was 86% (binding; competition with immobilised ligand; 1 µM).
`COc1cnc(Nc2cccc(S(N)(=O)=O)c2)nc1N1CCN(c2ccccc2)C(=O)C1` gave a remaining binding of 89% (binding; competition with immobilised ligand; 1 µM).
`NS(=O)(=O)c1cc(NC(=O)Cc2ccccc2)ccc1Oc1cccc(Cl)c1` gave a remaining binding of 83% (cell-free assay; competition with immobilised ligand; 1 µM).
For `C[C@H]1CCN(c2nccc(-c3cnn4ncccc34)n2)C1`, the remaining binding was 94% (binding; 1 µM).
With `C[C@@H](c1ccc(-n2cnc3c(N)ncnc32)cc1)N1CCc2nn(C)c(Cc3ccccc3)c2C1=O` the remaining binding was 58% (binding; competition with immobilised ligand; 0.1 µM).
`CNC(=O)[C@@H]1CC[C@@H](n2c(-c3ccc4cnccc4c3)nc3ccc(C(=O)NCc4cccc(C(N)=O)c4)cc32)C1` has a remaining binding of 100% (binding; competition with immobilised ligand; 1 µM).
For `CN1CCN(c2cnc3c(C4CCN(C(=O)c5ccc(OC(F)(F)F)cc5N)CC4)ncnc3c2)CC1`, the remaining binding was 100% (cell-free assay; competition with immobilised ligand; 1 µM).
`Cc1cnc(Nc2ccc(C(=O)N3CCC(N4CCCC4)CC3)cc2)nc1-c1cc2ccccc2s1` gave a remaining binding of 22% (binding; competition with immobilised ligand; 1 µM).
For `C=CC(=O)N1CCC(C(=O)NCC(=O)N2CCN(c3nc(-c4cnc(N)nc4C(F)F)nc(N4CCOCC4)n3)CC2)CC1`, the remaining binding was 72% (binding; competition with immobilised ligand; 1 µM).
`CN(C)c1ncnc(-c2ccc3nc(Nc4cc(CN5CCN(C(=O)CC(F)(F)F)CC5)ccn4)[nH]c3c2)c1Cl` gave a remaining binding of 95% (cell-free assay; competition with immobilised ligand; 1 µM).
The remaining binding of `O=C(NCCCN1CCOCC1)c1ccc(Nc2nccc(-c3cc4ccccc4s3)n2)cc1` is reported as 76% (binding; competition with immobilised ligand; 1 µM).
`CN(c1nccc(-c2cnn3ncccc23)n1)C1CC1` has a remaining binding of 98% (binding; 1 µM).
With `CC(C)(O)c1cncc(-c2nc3ccc(F)cc3n2C2CC2)c1` the remaining binding was 100% (cell-free assay; competition with immobilised ligand; 1 µM).
`O=C(c1ccc(Nc2ncc(Cl)c(-c3cc4ccccc4s3)n2)cc1)N1CCC(N2CCCC2)CC1` gave a remaining binding of 32% (binding; competition with immobilised ligand; 1 µM).
With `COc1ccnn2ncc(-c3ccnc(N(C)C)n3)c12` the remaining binding was 100% (binding; 1 µM).
`CNC(=O)c1ccc(Nc2ncc(C(F)(F)F)c(NCc3nccnc3N(C)S(C)(=O)=O)n2)cc1` has a remaining binding of 87% (cell-free assay; competition with immobilised ligand; 0.1 µM).
`c1cnn2ncc(-c3ccnc(N4CCC45COC5)n3)c2c1` has a remaining binding of 79% (binding; 1 µM).
For `CCc1ccccc1C(=O)Nc1n[nH]c2c(C)c(F)c(C3C(C#N)=C(C)N(C)C(C)=C3C#N)cc12`, the remaining binding was 95% (cell-free assay; competition with immobilised ligand; 1 µM).
With `CN(CCCC(F)(F)F)c1nccc(-c2cnn3ncccc23)n1` the remaining binding was 88% (binding; 1 µM).
For `c1cncc(-c2cccc(Nc3nccc(NC4CCCCC4)n3)c2)c1`, the remaining binding was 75% (binding; competition with immobilised ligand; 10 µM).
